Compound activity (PubChem)
Keap1-Nrf2 PPI: disrupts human Keap1 binding to Nrf2 peptide | Keap1 Kelch-Nrf2 peptide fluorescence polarization, 1536-well | inhibition, % at 9.4 µM | actives 0.15% (n = 340,000) | Q14145; in the data active means inhibition above about 12%;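 further: human Keap1 Kelch domain with fluorescein labeled Nrf2 9mer peptide probe; higher means more block of Keap1 binding to Nrf2 peptide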
CAL PDZ FP-1: inhibitors of human CAL PDZ peptide binding | Q9HD26 | purified CAL PDZ, TMR-peptide fluorescence polarization, 1 h | inhibition, % at 24.9 µM | actives 0.92% (n = 300,000) | AID 602252;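 active means mean inhibition of at least 30% with at least half of replicates also reaching 30%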
CAL PDZ FP-2: inhibitors of human CAL PDZ peptide binding | purified CAL PDZ, TMR-peptide fluorescence polarization, 1 h | actives 0.02% (n = 330,000) | AID 504414 | inhibition, % at 20 µM | Q9HD26;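 active means highest replicate inhibition of at least 40%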
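material = purified tagged CAL PDZ domain construct (CerCALP) | buffer or medium = sodium phosphate/NaCl buffer pH 7.4 with TCEP, IgG, Thesit | reagent = TMR-labelled reporter peptide T*-PRC34 bound in PDZ groove | incubation = 1 h room-temperature incubation prior to read | measured by = fluorescence polarization (mP) | evaluation = percent inhibition from loss of millipolarization | control set = unlabelled peptide and DMSO controls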
APOBEC3G inh: blocks human APOBEC3G single-stranded DNA deamination; Q9HC16; recombinant A3G, ssDNA deamination FAM/TAMRA fluorescence; inhibition, % at 20 µM; actives 0.28% (n = 330,000); AID 493012;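 active means inhibition of at least 40% at 20 µM, with no more than 30% in the related APOBEC3A deaminase screen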
C-LANA FP: blocks KSHV LANA C-terminal domain binding to DNA; inhibition, % at 9 µM; AID 504423; actives 0.078% (n = 340,000); MBP-C-LANA/FAM-LBS DNA binding, fluorescence polarization;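 active means highest replicate inhibition at or above 60% at 9 µM, even if other replicates fall short; inactive means all replicates below 60% inhibition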
APOBEC3A inh: human APOBEC3A DNA deaminase inhibition | P31941 | recombinant A3A, FAM/TAMRA ssDNA deamination fluorescence | inhibition, % at 20 µM | actives 0.41% (n = 330,000) | AID 493011;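 active means at least 40% inhibition at 20 µM here, with at most 30% in a related deaminase screen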
Target sequence (P31941 whole entry, looked up): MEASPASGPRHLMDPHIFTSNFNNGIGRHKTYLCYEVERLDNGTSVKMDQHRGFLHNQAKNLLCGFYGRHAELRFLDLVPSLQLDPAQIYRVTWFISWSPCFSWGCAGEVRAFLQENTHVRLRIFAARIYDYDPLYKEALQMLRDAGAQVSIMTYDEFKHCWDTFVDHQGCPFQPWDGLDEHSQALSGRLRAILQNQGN
A3G conf: APOBEC3G (human) deaminase inhibition, confirmed | shares compounds with APOBEC3G inh | recombinant A3G ssDNA deaminase, UDG/FAM-TAMRA fluorescence | inhibition, % at 20 µM | actives 72% (n = 890) | AID 493152;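 active means inhibition reaching a set limit in any replicate at 20 µM, the limit being 80% of the first screen's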
UDG A3G counter: E. coli UDG inhibition in APOBEC3G counter-screen. UDG counterscreen, FAM/TAMRA oligo fluorescence. shares compounds with APOBEC3G inh. 710 tested, under 10 active. inhibition, % at 20 µM. AID 504715;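 active means compounds giving 40% or more inhibition at 20 µM in any one of the three replicates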;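 further: inhibitors lower the FAM signal released by uracil excision and alkaline cleavage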
Keap1 Kelch bind: binders of human Keap1 Kelch domain | shares compounds with Keap1-Nrf2 PPI | actives 8% (n = 400) | max delta Tm, degrees C | Keap1 Kelch thermal shift, delta Tm; hits give high values; in the data active means max delta Tm above about 0.48 degrees C
A number is an active result; . = inactive; / = no result shown. Compounds with a hit are over-represented: about 1.7% of the library has one in this group of screens.

SMILES | Keap1-Nrf2 PPI | CAL PDZ FP-1 | CAL PDZ FP-2 | APOBEC3G inh | C-LANA FP | APOBEC3A inh | others
NS(=O)(=O)c1ccc(-c2ccc(C=C3C(=O)NC(=S)NC3=O)o2)cc1 | / | / | / | 48 | / | . | A3G conf=47
Cc1cc2c(C(F)(F)F)cc(=O)oc2c2c1NCCC2 | . | . | . | . | . | .
Cn1c(NN=O)nc2ccccc21 | . | . | . | 59 | . | . | A3G conf=28;UDG A3G counter=.
Cc1ccc(C(=O)N2CC2C)cc1 (stereo not given) | . | . | . | / | . | /
O=c1cc(C(F)(F)F)c2cc3c4c(c2o1)CCCN4CCC3 | 14 | . | . | . | . | . | Keap1 Kelch bind=.
CCC12CN3CC(CC)(CN(C1)C3c1cccnc1)C2=O (stereo not given) | . | . | . | . | . | .
CCN1C(=O)NC(=O)/C(=C\c2cn(CC(=O)N3CCCCC3)c3ccccc23)C1=O | 21 | . | . | . | . | . | Keap1 Kelch bind=.
Nc1ccc2nonc2c1[N+](=O)[O-] | 52 | / | . | . | 80 | . | Keap1 Kelch bind=.
NS(=O)(=O)c1ccc(-c2ccc(C=C3C(=O)NC(=O)NC3=O)o2)cc1 | . | . | . | . | . | .
CC(=O)NN1C(=O)c2ccccc2NC1c1cccnc1 (stereo not given) | . | . | . | 54 | . | . | A3G conf=.
COC12CCC3(CC1C(C)(O)C(C)(C)C)[C@H]1Cc4ccc(O)c5c4[C@@]3(CCN1CC1CC1)C2O5 (stereo not given in full) | . | . | . | . | . | .
O=C(c1ccccc1)C(Cc1ccccc1)N1CCOCC1 (stereo not given) | . | . | . | / | . | /
CC1CC(C)OP(=O)(OCCC#N)O1 (stereo not given) | . | / | . | / | . | /
CC(C)(C)C1(CCO)C(=O)NC(=S)NC1=O | . | . | . | / | . | /
